Source: ChEMBL document CHEMBL3286129, “Optimization of peptidomimetic boronates bearing a P3 bicyclic scaffold as proteasome inhibitors” (Eur J Med Chem, 2014)

Experiments:
[1] = Cytotoxicity against human melanoma cells assessed as cell growth at 10 uM relative to control; type: functional; conditions: read-out: Activity
In short: (§1)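 Single-concentration screen against a panel of human cancer cell lines. Each value is the mean percent growth across the cell lines of that tumour subpanel.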

TK-10 = assay: Growth inhibition of human TK10 cells; type: functional
[2] = molecular target: T1, Proteasome Macropain subunit MB1 (Homo sapiens) (UniProt P28074); assay: Inhibition of chymotrypsin-like activity of 20S proteasome in human erythrocytes using Suc-Leu-Leu-Val-Tyr-AMC as substrate at 20 uM by fluorescence assay relative to control
T1 sequence (whole entry): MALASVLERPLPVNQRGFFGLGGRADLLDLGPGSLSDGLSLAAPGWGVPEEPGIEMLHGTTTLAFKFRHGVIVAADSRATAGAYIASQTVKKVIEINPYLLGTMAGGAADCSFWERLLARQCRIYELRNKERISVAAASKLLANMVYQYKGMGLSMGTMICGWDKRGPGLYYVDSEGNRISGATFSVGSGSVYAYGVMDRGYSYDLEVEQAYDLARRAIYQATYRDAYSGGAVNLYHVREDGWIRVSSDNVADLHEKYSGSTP
In short: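 Single inhibitor concentration, equivalent DMSO as negative control. AMC fluorescence read at ex 380/em 460 nm; percent inhibition of ChT-L activity.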

[3] = Growth inhibition of human Hs 578T cells; type: functional
[4] = Growth inhibition of human UACC62 cells; type: functional; conditions: UACC-62
[5] = Growth inhibition of human UO31 cells; type: functional; conditions: UO-31
SN12C = assay: Growth inhibition of human SN12C cells; type: functional
[6] = Growth inhibition of human BT549 cells; type: functional
MDA-MB-231 = assay: Growth inhibition of human MDA-MB-231 cells; type: functional
[7] = Growth inhibition of human NCI-ADR-RES cells; type: functional
[8] = molecular target: T2, Proteasome Macropain subunit MB1 (Homo sapiens, UniProt P28074); assay: Inhibition of chymotrypsin-like activity of 20S proteasome in human erythrocytes using Suc-Leu-Leu-Val-Tyr-AMC as substrate by fluorescence assay; conditions: read-out: Ki
T2 sequence (P28074 whole entry): T1 sequence (whole entry)

A498 = assay: Growth inhibition of human A498 cells; type: functional
SK-MEL-28 = assay: Growth inhibition of human SK-MEL-28 cells; type: functional
NCI-H226 = assay: Growth inhibition of human NCI-H226 cells; type: functional
MDA-MB-468 = assay: Growth inhibition of human MDA-MB-468 cells; type: functional
SNB-19 = assay: Growth inhibition of human SNB19 cells; type: functional
NCI-H322M = assay: Growth inhibition of human NCI-H322M cells; type: functional
A549 = assay: Growth inhibition of human A549/ATCC cells; type: functional
[9] = Growth inhibition of human HCC2998 cells; type: functional; conditions: HCC 2998
[10] = Growth inhibition of human OVCAR5 cells; type: functional; conditions: OVCAR-5
[11] = Cytotoxicity against human CNSC cells assessed as cell growth at 10 uM relative to control; type: functional; conditions: read-out: Activity; in short: as §1
SR = assay: Growth inhibition of human SR cells; type: functional
[12] = Growth inhibition of human HOP92 cells; type: functional
CAKI-1 = assay: Growth inhibition of human CAKI-1 cells; type: functional
SW-620 = assay: Growth inhibition of human SW620 cells; type: functional
[13] = Growth inhibition of human HCT15 cells; type: functional
IGROV-1 = assay: Growth inhibition of human IGROV1 cells; type: functional
MDA-MB-435 = assay: Growth inhibition of human MDA-MB-435 cells; type: functional
HCT-116 = assay: Growth inhibition of human HCT116 cells; type: functional
SNB-75 = assay: Growth inhibition of human SNB75 cells; type: functional
DU-145 = assay: Growth inhibition of human DU145 cells; type: functional
[14] = read-out: LC50 (the source's name)

Structure (SMILES): CC(C)C[C@H](NC(=O)CCn1ccc2ccccc2c1=O)B(O)O
- growth at 10 µM [1]: 30.5%
- GI50 (TK-10): 2930 nM
- LC50 (TK-10): > 100 µM
- TGI (TK-10): 9.8 µM
- inhibition [2]: > 40%
- GI50 [3]: 3.63 µM
- TGI [3]: 48.7 µM
- CC50 [3, 14]: > 100 µM
- GI50 [4]: 4.29 µM
- LC50 (concentration killing 50% of cells) [4]: > 100 µM
- TGI [4]: 24.9 µM
- GI50 [5]: 3.92 µM
- LC50 [5]: > 100 µM
- TGI [5]: 35.3 µM
- GI50 (SN12C): 11.2 µM
- TGI (SN12C): 55.4 µM
- CC50 (SN12C; [14]): > 100 µM
- GI50 ([6]; BT-549): 2210 nM
- TGI ([6]; BT-549): 17.1 µM
- CC50 ([6]; BT-549, read-out: LC50 (the source's name)): > 100 µM
- GI50 (MDA-MB-231): 9.45 µM
- TGI (MDA-MB-231): 59.3 µM
- CC50 (MDA-MB-231; [14]): > 100 µM
- GI50 [7]: 67.1 µM
- LC50 [7]: > 100 µM
- TGI [7]: > 100 µM
- Ki [8]: 51 nM
- GI50 (A498): 1220 nM
- LC50 (A498): > 100 µM
- TGI (A498): 4.79 µM
- GI50 (SK-MEL-28): 3.27 µM
- TGI (SK-MEL-28): > 100 µM
- CC50 (SK-MEL-28; [14]): > 100 µM
- GI50 (NCI-H226): 1470 nM
- TGI (NCI-H226): 3.24 µM
- CC50 (NCI-H226; [14]): 7.15 µM
- GI50 (MDA-MB-468): 1380 nM
- TGI (MDA-MB-468): 7.08 µM
- CC50 (MDA-MB-468; [14]): > 100 µM
- GI50 (SNB-19): 8.02 µM
- TGI (SNB-19): > 100 µM
- CC50 (SNB-19; [14]): > 100 µM
- GI50 (NCI-H322M): 76.8 µM
- TGI (NCI-H322M): > 100 µM
- CC50 (NCI-H322M; [14]): > 100 µM
- GI50 (A549): 8.41 µM
- TGI (A549): > 100 µM
- CC50 (A549; [14]): > 100 µM
- GI50 [9]: 6.08 µM
- LC50 [9]: 66.4 µM
- TGI [9]: 21.3 µM
- GI50 [10]: 18.8 µM
- LC50 [10]: > 100 µM
- TGI [10]: > 100 µM
- growth at 10 µM [11]: 52%
- GI50 (SR): 1700 nM
- TGI (SR): 28.9 µM
- CC50 (SR; [14]): > 100 µM
- GI50 ([12]; HOP-92): 10.9 µM
- TGI ([12]; HOP-92): 67.1 µM
- CC50 ([12]; HOP-92, read-out: LC50 (the source's name)): > 100 µM
- GI50 (CAKI-1): 2930 nM
- TGI (CAKI-1): 27 µM
- CC50 (CAKI-1; [14]): > 100 µM
- GI50 (SW-620): 3000 nM
- LC50 (SW-620): 93.4 µM
- TGI (SW-620): 12 µM
- GI50 ([13]; HCT-15): 9.57 µM
- TGI ([13]; HCT-15): > 100 µM
- CC50 ([13]; HCT-15, read-out: LC50 (the source's name)): > 100 µM
- GI50 (IGROV-1): 12.3 µM
- LC50 (IGROV-1): > 100 µM
- TGI (IGROV-1): > 100 µM
- GI50 (MDA-MB-435): 1270 nM
- TGI (MDA-MB-435): 2810 nM
- CC50 (MDA-MB-435; [14]): 6.24 µM
- GI50 (HCT-116): 1550 nM
- LC50 (HCT-116): > 100 µM
- TGI (HCT-116): 19.8 µM
- GI50 (SNB-75): 2940 nM
- LC50 (SNB-75): 93.4 µM
- TGI (SNB-75): 15.9 µM
- GI50 (DU-145): 9.13 µM
- TGI (DU-145): > 100 µM
- CC50 (DU-145; [14]): > 100 µM
